Key:
Balamuthia mandrillaris [1] = assay: Antimicrobial activity against Balamuthia mandrillaris ATCC 50209 infected in HBMEC assessed as inhibition of encystment at 5 ug/mL after 7 days; type: functional; details: ATCC 50209, 168 h
Outline: (§1)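 Trophozoites (>95%) held at 2 × 10^5/ml in RPMI 1640 with drug at 37°C for 48 h. SDS (0.5% final) lyses the remaining trophozoites, and a hemocytometer count is taken before and after SDS. % encystment = post-SDS/pre-SDS × 100, and percent inhibition is calculated from it; mean ± SE. For viability, cysts made before SDS were placed on HBMEC monolayers for up to 7 days and watched for trophozoite emergence.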

Balamuthia mandrillaris [2] = assay: Antimicrobial activity against Balamuthia mandrillaris ATCC 50209 infected in HBMEC assessed as inhibition of amoeba-induced cytopathogenicity at 5 ug/mL after 24 hrs by LDH release assay; type: functional; details: ATCC 50209, 24 h
Outline: (§2)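 B. mandrillaris ATCC 50209 (grown on host-cell feeder layers) pretreated with drug for 45 min in serum-free medium, then added at 10^5 amoebae/well, with inhibitor still present, to primary HBMEC monolayers (RPMI 1640, 10% FBS, 10% NuSerum). Incubation at 37°C, 5% CO2, up to 24 h. Cytotoxicity read as LDH release into supernatant. Percent inhibition is relative to amoebae alone; mean ± SE.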

Balamuthia mandrillaris [3] = assay: Antimicrobial activity against Balamuthia mandrillaris ATCC 50209 infected in HBMEC assessed as inhibition of amoeba-induced cytopathogenicity at 10 ug/mL after 24 hrs by LDH release assay; type: functional; details: ATCC 50209, 24 h; outline: as §2
Balamuthia mandrillaris [4] = assay: Antimicrobial activity against Balamuthia mandrillaris ATCC 50209 infected in HBMEC assessed as inhibition of encystment at 10 ug/mL after 7 days; type: functional; details: ATCC 50209, 168 h; outline: as §1
Balamuthia mandrillaris [5] = assay: Antimicrobial activity against Balamuthia mandrillaris ATCC 50209 infected in HBMEC assessed as inhibition of amoeba-induced cytopathogenicity at 200 uM after 24 hrs by LDH release assay; type: functional; details: ATCC 50209, 24 h; outline: as §2
Balamuthia mandrillaris [6] = assay: Antimicrobial activity against Balamuthia mandrillaris ATCC 50209 infected in HBMEC assessed as inhibition of encystment at 500 uM after 7 days; type: functional; details: ATCC 50209, 168 h; outline: as §1
Balamuthia mandrillaris [7] = assay: Antimicrobial activity against Balamuthia mandrillaris ATCC 50209 infected in HBMEC assessed as inhibition of encystment at 100 uM after 7 days; type: functional; details: ATCC 50209, 168 h; outline: as §1
Balamuthia mandrillaris [8] = assay: Antimicrobial activity against Balamuthia mandrillaris ATCC 50209 infected in HBMEC assessed as inhibition of amoeba-induced cytopathogenicity at 100 uM after 24 hrs by LDH release assay; type: functional; details: ATCC 50209, 24 h; outline: as §2
Balamuthia mandrillaris [9] = assay: Antimicrobial activity against Balamuthia mandrillaris ATCC 50209 infected in HBMEC assessed as inhibition of encystment at 200 uM after 7 days; type: functional; details: ATCC 50209, 168 h; outline: as §1
Balamuthia mandrillaris [10] = assay: Antimicrobial activity against Balamuthia mandrillaris ATCC 50209 infected in HBMEC assessed as inhibition of encystment at 10 uM […]; type: functional; outline: as §1
Balamuthia mandrillaris [11] = assay: Antimicrobial activity against Balamuthia mandrillaris ATCC 50209 infected in HBMEC assessed as inhibition of amoeba-induced cytopathogenicity at 50 uM after 24 hrs by LDH release assay; type: functional; details: ATCC 50209, 24 h; outline: as §2
Balamuthia mandrillaris [12] = assay: Antimicrobial activity against Balamuthia mandrillaris ATCC 50209 infected in HBMEC assessed as inhibition of amoeba-induced cytopathogenicity at 10 uM after 24 hrs by LDH release assay; type: functional; details: ATCC 50209, 24 h; outline: as §2
Balamuthia mandrillaris [13] = assay: Antimicrobial activity against Balamuthia mandrillaris ATCC 50209 infected in HBMEC assessed as inhibition of encystment at 50 uM after 7 days; type: functional; details: ATCC 50209, 168 h; outline: as §1
[14] = Cytotoxicity against HBMEC assessed as LDH release at 10 ug/mL; details: human

Row | Structure (SMILES) | inhibition at 5 µg/mL (Balamuthia mandrillaris [1]) [%] | inhibition at 5 µg/mL (Balamuthia mandrillaris [2]) [%] | inhibition at 10 µg/mL (Balamuthia mandrillaris [3]) [%] | inhibition at 10 µg/mL (Balamuthia mandrillaris [4]) [%] | inhibition at 100 µM (Balamuthia mandrillaris [7]) [%] | other results
1 | C[C@@H]1CC[C@H]2[C@@H](C)C(=O)O[C@@H]3O[C@@]4(C)CC[C@@H]1[C@]32OO4 [ARTEMISININ] | 37 | 34 | 45 | 52 |  | 
2 | CCC[C@@H]1C[C@@H](C(=O)N[C@@H]([C@H]2O[C@H](SC)[C@H](O)[C@@H](O)[C@H]2O)[C@H](C)Cl)N(C)C1 [CLINDAMYCIN] | 4 | 16 | 10 | 0 |  | 
3 | C[C@@H]1C[C@@H]([C@H](O)CC2CC(=O)NC(=O)C2)C(=O)[C@@H](C)C1 [CYCLOHEXIMIDE] |  |  |  |  | 94 | inhibition at 200 µM (Balamuthia mandrillaris [5]): 0%; inhibition at 500 µM (Balamuthia mandrillaris [6]): 98.4%; inhibition at 100 µM (Balamuthia mandrillaris [8]): 44%; inhibition at 200 µM (Balamuthia mandrillaris [9]): 95%
4 | C=C1[C@@H](C)[C@H]2[C@H](Cc3ccccc3)NC(=O)[C@]23[C@H](OC(C)=O)/C=C/[C@@](C)(O)C(=O)[C@@H](C)C/C=C/[C@H]3[C@@H]1O [CYTOCHALASIN D] |  |  |  |  | 76 | inhibition at 10 µM (Balamuthia mandrillaris [10]): 42%; inhibition at 50 µM (Balamuthia mandrillaris [11]): 42%; inhibition at 10 µM (Balamuthia mandrillaris [12]): 13%; inhibition at 50 µM (Balamuthia mandrillaris [13]): 64%
5 | Nc1nc(=O)[nH]cc1F [FLUCYTOSINE] | 43 | 20 | 61 | 56 |  | 
6 | CC(=O)N1CCN(c2ccc(OCC3COC(Cn4ccnc4)(c4ccc(Cl)cc4Cl)O3)cc2)CC1 (configuration not stated) [KETOCONAZOLE] | 0 | 14 | 88.5 | 0 |  | Activity [14]: < 5%
